Calls of active or inactive are those of the source. The rule behind the calls is not given here.
Experiments:
Danio rerio = species on record: Danio rerio; assay: Antiangiogenic activity in wild type zebrafish 24 hrs post fertilization embryos assessed as reduction in blood vessel growth at 2 uM treated for 48 hrs by alkaline phosphatase assay relative to control; assay type: functional
Procedure, shortened: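 Wild-type zebrafish embryos from natural mating, raised at 28.5 °C; healthy embryos selected at 24 hpf, dechorionated, one per well in 100 μL embryo water with agent (2 μM) in DMSO 0.2% v/v, 10 per group, exposed 24–72 hpf. Ethanol-dehydrated, diethanolamine buffer (1 M, pH 9.8) washes, p-nitrophenyl phosphate 0.5 mg/mL 30 min RT, NaOH stop, OD 405 nm; percent of control, ≥3 repeats, t-test.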

Chorioallantoic membrane [1] = assay: Antiangiogenic activity in chicken fertilized egg chorioallantoic membrane at 2 uM after 48 hrs by stereomicroscopic analysis relative to control; assay type: functional, tissue-based; conditions: Gallus gallus
Procedure, shortened: (§1)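 Fertilized chicken eggs incubated at 37 °C, positioned horizontally and rotated; 1 cm2 window opened on day 4, malformed or dead embryos excluded. Test agents at 2 μM (100 μL/egg) or retinoic acid at 3 μM, in DMSO (0.2% v/v) in Tris buffer pH 7.4; ten eggs/group. Reincubated 2 days. CAM microvasculature imaged under stereomicroscope, standardized area quantified; percent of vehicle control, three repeats, t-test.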

Chorioallantoic membrane [2] = assay: Antiangiogenic activity in chicken fertilized egg chorioallantoic membrane assessed as appearance of less dense microvasculature at 2 uM after 48 hrs by stereomicroscopic analysis; assay type: functional, tissue-based; conditions: Gallus gallus; procedure, shortened: as §1
Chorioallantoic membrane [3] = assay: Antiangiogenic activity in chicken fertilized egg chorioallantoic membrane assessed as reduction in capillary formation at 3 uM after 48 hrs by stereomicroscopic analysis; assay type: functional, tissue-based; conditions: Gallus gallus; procedure, shortened: as §1
Chorioallantoic membrane [4] = assay: Antiangiogenic activity in chicken fertilized egg chorioallantoic membrane at 3 uM after 48 hrs by stereomicroscopic analysis relative to control; assay type: functional, tissue-based; conditions: Gallus gallus; procedure, shortened: as §1

Row | Activity (Danio rerio) | SMILES | Activity (Chorioallantoic membrane [1]) [%] | Activity (Chorioallantoic membrane [2]) | also measured
1 | inactive | C/C(=C\CO)CC/C=C(\C)C(=O)O[C@@H]1[C@@H]2O[C@]2(CO)[C@H]2[C@H](O[C@@H]3O[C@H](CO)[C@@H](O)[C@H](O)[C@H]3O)OC=C[C@@]12O | – | – | –
2 | inactive | C/C(=C\CO)CC/C=C(\C)C(=O)OC[C@H]1OC(O)[C@H](O)[C@@H](O)[C@@H]1O (some centres not stated) | – | – | –
3 | inactive | C[C@]1(O)CC[C@@H]2C(C(=O)O[C@@H]3CO[C@](O)(CO)[C@@H](O)[C@@H]3O)=CO[C@@H](O[C@@H]3O[C@H](COC(=O)C=Cc4ccc(O)cc4)[C@@H](O)[C@H](O)[C@H]3O)[C@@H]21 (mixture of isomers) | – | – | –
4 | inactive | C/C(=C/CO)CC/C=C(\C)C(=O)OC[C@H]1O[C@@H](O[C@@H]2OC=C(C(=O)O[C@@H]3CO[C@](O)(CO)[C@@H](O)[C@@H]3O)[C@H]3CC[C@](C)(O)[C@@H]23)[C@H](O)[C@@H](O)[C@@H]1O | – | – | –
5 | – | CC1=C(/C=C/C(C)=C/C=C/C(C)=C/C(=O)O)C(C)(C)CCC1 | – | – | Activity (Chorioallantoic membrane [3]): Active; Activity (Chorioallantoic membrane [4]): 45%
6 | inactive | C/C(=C\CO)CC/C=C(\C)C(=O)O[C@@H]1[C@@H]2O[C@]2(C)[C@H]2[C@H](O[C@@H]3O[C@H](CO)[C@@H](O)[C@H](O)[C@H]3O)OC=C[C@@]12OC(=O)/C(C)=C/CC/C(C)=C/CO | – | – | –
7 | inactive | C=C[C@@](C)(O)CC/C=C(\C)C(=O)O[C@@]12C=CO[C@@H](O[C@@H]3O[C@H](CO)[C@@H](O)[C@H](O)[C@H]3O)[C@@H]1[C@@]1(CO)O[C@H]1[C@H]2OC(=O)/C(C)=C/CC/C(C)=C/CO | 31.4 | Active | –
8 | inactive | C/C(=C\CO)CC/C=C(\C)C(=O)O[C@@H]1[C@@H]2O[C@]2(CO)[C@H]2[C@H](O[C@@H]3O[C@H](CO)[C@@H](O)[C@H](O)[C@H]3O)OC=C[C@@]12OC(=O)/C(C)=C/CC/C(C)=C/CO | – | – | –
9 | inactive | C/C(=C\CO[C@@H]1O[C@H](CO)[C@@H](O)[C@H](O)[C@H]1O)CC/C=C(\C)C(=O)O[C@@H]1O[C@H](CO)[C@@H](O)[C@H](O)[C@H]1O | – | – | –
10 | inactive | C=C[C@@](C)(O)CC/C=C(\C)C(=O)O[C@@]12C=CO[C@@H](O[C@@H]3O[C@H](CO)[C@@H](O)[C@H](O)[C@H]3O)[C@@H]1[C@@]1(C)O[C@H]1[C@H]2OC(=O)/C(C)=C/CC/C(C)=C/CO | – | – | –
11 | inactive | O=C(/C=C/c1ccccc1)OC[C@H]1O[C@@H](O[C@@H]2OC=C[C@@]3(O)[C@H](O)[C@@H]4O[C@]4(CO)[C@@H]23)[C@H](O)[C@@H](O)[C@@H]1O | – | – | –
12 | inactive | C[C@]12O[C@H]1[C@@H](OC(=O)/C=C/c1ccccc1)[C@]1(O)C=CO[C@@H](O[C@@H]3O[C@H](CO)[C@@H](O)[C@H](O)[C@H]3O)[C@@H]12 | 23.9 | Active | –

Row | SMILES | Activity (Danio rerio) | Activity (Chorioallantoic membrane [1]) [%] | Activity (Chorioallantoic membrane [2]) | also measured
13 | C[C@]12O[C@H]1[C@@H](O)[C@]1(O)C=CO[C@@H](O[C@@H]3O[C@H](CO)[C@@H](O)[C@H](O)[C@H]3O)[C@@H]12 [ANTIRRHINOSIDE] | 81% | 29.9 | Active | –
14 | C/C(=C\CO)CC/C=C(\C)C(=O)O[C@@H]1[C@@H]2O[C@]2(C)[C@H]2[C@H](O[C@@H]3O[C@H](CO)[C@@H](O)[C@H](O)[C@H]3O)OC=C[C@@]12O | 48.33% | 29.6 | Active | –
15 | COc1cc2c(cc1O)CC[C@@H]1[C@@H]2CC[C@]2(C)[C@@H](O)CC[C@@H]12 [2-METHOXYESTRADIOL] | 52% | – | – | –
16 | C/C(=C\CO)CC/C=C(\C)C(=O)O[C@@H]1O[C@H](CO)[C@@H](O)[C@H](O)[C@H]1O | 79.82% | – | – | –
17 | C=C[C@@](C)(O)CC/C=C(\C)C(=O)OC[C@H]1O[C@@H](O[C@@H]2OC=C(C(=O)O[C@@H]3CO[C@](O)(CO)[C@@H](O)[C@@H]3O)[C@H]3CC[C@](C)(O)[C@@H]23)[C@H](O)[C@@H](O)[C@@H]1O | 72.72% | 21.5 | Active | –
18 | C=C[C@@](C)(O)CC/C=C(\C)C(=O)O[C@@H]1O[C@H](CO)[C@@H](O)[C@H](O)[C@H]1O | 56.98% | 29 | Active | –
19 | C[C@]12O[C@H]1[C@@H](OC(=O)C=Cc1ccc(O)cc1)[C@]1(O)C=CO[C@@H](O[C@@H]3O[C@H](CO)[C@@H](O)[C@H](O)[C@H]3O)[C@@H]12 (mixture of isomers) | 77.38% | – | – | –

— ChEMBL document CHEMBL4422695, “Antiangiogenic Activity of Compounds Isolated from Anarrhinum pedatum” (2019)
